Test results reported in ChEMBL document CHEMBL1909519, “L-Proline anchored multicomponent synthesis of novel pyrido[2,3-a]carbazoles; investigation of in vitro antimicrobial, antioxidant, cytotoxicity and structure activity relationship studies” (Eur J Med Chem, 2011).
Values after ≈ are worked out from the molar mass of the structure shown.

What was measured:
[1] = test system: Staphylococcus aureus; experiment: Antibacterial activity against Staphylococcus aureus at 25 ug/ml after 24 hrs by agar disk diffusion assay; type: functional; conditions: read-out: DIZ
Outline: (§1)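 Agar well diffusion on nutrient agar against Gram-positive clinical isolates (PSG Hospital, Coimbatore). Compounds in DMSO tested at 0 (control), 25, 50, 75, 100; DMSO as solvent and negative control; ciprofloxacin ([…]) as positive control. Plates incubated 37 ± 2 °C, 24 h; zone of inhibition diameter read in mm.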

[2] = test system: Enterococcus faecalis; experiment: Antibacterial activity against Enterococcus faecalis at 25 ug/ml after 24 hrs by agar disk diffusion assay; type: functional; conditions: read-out: DIZ; outline: as §1
[3] = test system: Escherichia coli; experiment: Antibacterial activity against Escherichia coli at 25 ug/ml after 24 hrs by agar disk diffusion assay; type: functional; conditions: read-out: DIZ
Outline: (§2)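 Gram-negative clinical isolates (PSG Hospital, Coimbatore) tested by agar well diffusion on nutrient agar. Compounds dissolved in DMSO at 0 (control), 25, 50, 75, 100; DMSO was the negative control and ciprofloxacin ([…]) the positive control. Incubation 37 ± 2 °C for 24 h, then inhibition zone diameter measured in mm.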

[4] = test system: Klebsiella pneumoniae; experiment: Antibacterial activity against Klebsiella pneumoniae at 25 ug/ml after 24 hrs by agar disk diffusion assay; type: functional; conditions: read-out: DIZ; outline: as §2
[5] = test system: Aspergillus niger; experiment: Antifungal activity against Aspergillus niger at 25 ug/ml after 48 hrs by agar disk diffusion assay; type: functional; conditions: read-out: DIZ
Outline: (§3)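 Fungal isolates (PSG Hospital, Coimbatore) grown on Sabouraud dextrose agar; agar well diffusion with compounds in DMSO at 0 (control), 25, 50, 75, 100. DMSO negative control, fluconazole ([…]) positive control. Plates held 28 ± 2 °C for 48 h; zone of inhibition diameter recorded in mm.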

[6] = test system: Candida albicans; experiment: Antifungal activity against Candida albicans at 25 ug/ml after 48 hrs by agar disk diffusion assay; type: functional; conditions: read-out: DIZ; outline: as §3
[7] = test system: Staphylococcus aureus; experiment: Antibacterial activity against Staphylococcus aureus after 24 hrs by agar disk diffusion assay; type: functional; outline: as §1
[8] = test system: Enterococcus faecalis; experiment: Antibacterial activity against Enterococcus faecalis after 24 hrs by agar disk diffusion assay; type: functional; outline: as §1
[9] = test system: Escherichia coli; experiment: Antibacterial activity against Escherichia coli after 24 hrs by agar disk diffusion assay; type: functional; outline: as §2
[10] = test system: Klebsiella pneumoniae; experiment: Antibacterial activity against Klebsiella pneumoniae after 24 hrs by agar disk diffusion assay; type: functional; outline: as §2
[11] = test system: Aspergillus niger; experiment: Antifungal activity against Aspergillus niger after 48 hrs by agar disk diffusion assay; type: functional; outline: as §3
[12] = test system: Candida albicans; experiment: Antifungal activity against Candida albicans after 48 hrs by agar disk diffusion assay; type: functional; outline: as §3
[13] = test system: A549; experiment: Cytotoxicity against human A549 cells after 48 hrs by SRB assay; type: functional, cell-based; conditions: A549, 48 h
Outline: (§4)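 Cells in RPMI-1640 with 10% heat-inactivated FBS, 1 mM NaHCO3, 2 mM L-glutamine, 37 °C, 5% CO2; seeded (B16F10 5 × 10⁴ cells/mL, others 1 × 10⁵ cells/mL), 24 h, then compounds in DMSO at 1.56–50 for 48 h, triplicate wells. TCA fixation, SRB staining 30 min, tris extraction, OD 520 nm; IC50 by linear regression, mean ± SD of three independent experiments; cisplatin positive control.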

[14] = test system: B16-F10; experiment: Cytotoxicity against mouse B16F10 cells after 48 hrs by SRB assay; type: functional, cell-based; conditions: B16-F10, 48 h; outline: as §4
[15] = test system: HCT-15; experiment: Cytotoxicity against human HCT15 cells after 48 hrs by SRB assay; type: functional, cell-based; conditions: HCT-15, 48 h; outline: as §4
[16] = Cytotoxicity against human SK-MEL-12 cells after 48 hrs by SRB assay; type: functional, cell-based; outline: as §4
[17] = test system: SK-OV-3; experiment: Cytotoxicity against human SKOV3 cells after 48 hrs by SRB assay; type: functional, cell-based; conditions: SK-OV-3, 48 h; outline: as §4
[18] = test system: Radical scavenging activity; experiment: Antioxidant activity assessed as DPPH radical scavenging activity after 30 mins by micro plate reader; type: functional
Outline: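 DPPH assay: various compound concentrations brought to volume with ethanol, mixed with 0.1 mM ethanolic DPPH alongside vitamin C standard; shaken 30 min at 24 °C, absorbance read at 517 nm; concentration giving 50% decrease determined.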

[19] = test system: A549; experiment: Ratio of cisplatin IC50 to compound IC50 for human A549 cells; type: functional
[20] = test system: HCT-15; experiment: Ratio of cisplatin IC50 to compound IC50 for human HCT15 cells; type: functional
[21] = organism: Homo sapiens; experiment: Ratio of cisplatin IC50 to compound IC50 for human SK-MEL-12; type: functional
[22] = test system: SK-OV-3; experiment: Cytotoxicity against human SKOV3 cells up to 50 ug/ml after 48 hrs by SRB assay; type: functional, cell-based; outline: as §4
[23] = test system: Staphylococcus aureus; experiment: Antibacterial activity against Staphylococcus aureus at 50 ug/ml after 24 hrs by agar disk diffusion assay; type: functional; conditions: read-out: DIZ; outline: as §1
[24] = test system: Enterococcus faecalis; experiment: Antibacterial activity against Enterococcus faecalis at 50 ug/ml after 24 hrs by agar disk diffusion assay; type: functional; conditions: read-out: DIZ; outline: as §1
[25] = test system: Escherichia coli; experiment: Antibacterial activity against Escherichia coli at 50 ug/ml after 24 hrs by agar disk diffusion assay; type: functional; conditions: read-out: DIZ; outline: as §2
[26] = test system: Klebsiella pneumoniae; experiment: Antibacterial activity against Klebsiella pneumoniae at 50 ug/ml after 24 hrs by agar disk diffusion assay; type: functional; conditions: read-out: DIZ; outline: as §2
[27] = test system: Aspergillus niger; experiment: Antifungal activity against Aspergillus niger at 50 ug/ml after 48 hrs by agar disk diffusion assay; type: functional; conditions: read-out: DIZ; outline: as §3
[28] = test system: Candida albicans; experiment: Antifungal activity against Candida albicans at 50 ug/ml after 48 hrs by agar disk diffusion assay; type: functional; conditions: read-out: DIZ; outline: as §3
[29] = test system: A549; experiment: Cytotoxicity against human A549 cells up to 50 ug/ml after 48 hrs by SRB assay; type: functional, cell-based; outline: as §4
[30] = test system: B16-F10; experiment: Cytotoxicity against mouse B16F10 cells up to 50 ug/ml after 48 hrs by SRB assay; type: functional, cell-based; outline: as §4
[31] = test system: HCT-15; experiment: Cytotoxicity against human HCT15 cells up to 50 ug/ml after 48 hrs by SRB assay; type: functional, cell-based; outline: as §4
[32] = Cytotoxicity against human SK-MEL-12 cells up to 50 ug/ml after 48 hrs by SRB assay; type: functional, cell-based; outline: as §4

| Compound | zone of inhibition at 25 µg/mL [1] [mm] | zone of inhibition at 25 µg/mL [2] [mm] | zone of inhibition at 25 µg/mL [3] [mm] | zone of inhibition at 25 µg/mL [4] [mm] | zone of inhibition at 25 µg/mL [5] [mm] | zone of inhibition at 25 µg/mL [6] [mm] | MIC [7] [µg/mL] | MIC [8] [µg/mL] | MIC [9] [µg/mL] | MIC [10] [µg/mL] | MIC [11] [µg/mL] | MIC [12] [µg/mL] | IC50 [13] [µg/mL] | IC50 [14] [µg/mL] | IC50 [15] [µg/mL] | IC50 [16] [µg/mL] | IC50 [18] [µg/mL] | IC50 [22] | also measured |
| --- | --- | --- | --- | --- | --- | --- | --- | --- | --- | --- | --- | --- | --- | --- | --- | --- | --- | --- | --- |
| Cc1ccc2[nH]c3c(c2c1)CCc1c-3nc(N)c(C#N)c1-c1cc2ccccc2nc1Cl | 25 | 24 | 23 | 25 | 6 | 10 | 25 (≈ 57.4 µM) | 25 (≈ 57.4 µM) | 25 (≈ 57.4 µM) | 25 (≈ 57.4 µM) | > 100 | > 100 | 3.72 (≈ 8.53 µM) | 5.89 (≈ 13.5 µM) | 4.43 (≈ 10.2 µM) | 4.48 (≈ 10.3 µM) | 163.07 (≈ 374 µM) |  | IC50 [17]: 21.9 µg/mL (≈ 50.3 µM); Ratio IC50 [19]: 1.51; Ratio IC50 [20]: 1.79; Ratio IC50 [21]: 2.32 |
| CCOC(=O)c1c(N)nc2c(c1-c1cccs1)CCc1c-2[nH]c2ccc(C)cc12 | 27 | 28 | 26 | 29 | 17 | 18 | 25 (≈ 62 µM) | 25 (≈ 62 µM) | 25 (≈ 62 µM) | 25 (≈ 62 µM) | 75 (≈ 186 µM) | 75 (≈ 186 µM) | 23.4 (≈ 58 µM) | 19.4 (≈ 48 µM) | 22.5 (≈ 55.8 µM) | 48.2 (≈ 119 µM) | 244.85 (≈ 607 µM) | Not Active |  |
| CCOC(=O)c1c(N)nc2c(c1-c1cccnc1)CCc1c-2[nH]c2ccc(C)cc12 |  |  |  |  |  |  | 50 (≈ 125 µM) | 50 (≈ 125 µM) | 50 (≈ 125 µM) | 50 (≈ 125 µM) | > 100 | > 100 | 43.7 (≈ 110 µM) | 29.4 (≈ 73.8 µM) | 33.8 (≈ 84.8 µM) | 24.9 (≈ 62.5 µM) | 210.34 (≈ 528 µM) | Not Active | zone of inhibition at 50 µg/mL [23]: 19 mm; zone of inhibition at 50 µg/mL [24]: 17 mm; zone of inhibition at 50 µg/mL [25]: 20 mm; zone of inhibition at 50 µg/mL [26]: 21 mm; zone of inhibition at 50 µg/mL [27]: 4 mm; zone of inhibition at 50 µg/mL [28]: 9 mm |
| CCOC(=O)c1c(N)nc2c(c1-c1ccc(Br)cc1)CCc1c-2[nH]c2ccc(C)cc12 | 23 | 22 | 21 | 25 | 5 | 7 | 25 (≈ 52.5 µM) | 25 (≈ 52.5 µM) | 25 (≈ 52.5 µM) | 25 (≈ 52.5 µM) | > 100 | > 100 |  |  |  |  | 214.77 (≈ 451 µM) | Not Active | IC50 [29]: Not Active; IC50 [30]: Not Active; IC50 [31]: Not Active; IC50 [32]: Not Active |
| O=C1O[C@H]([C@@H](O)CO)C(O)=C1O [ASCORBIC ACID] |  |  |  |  |  |  |  |  |  |  |  |  |  |  |  |  | 45.94 (≈ 261 µM) |  |  |
